Test results as given in publication PMC5790683 (Journal of Pharmaceutical Analysis, 2013).

Key:
[1] = Pharmacokinetic study in healthy male subjects after oral desmopressin; format: in vivo; settings: human, plasma, 0.4 mg
Method in brief: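 Healthy male volunteers (n=6), fasted 9 h, received a single oral 0.4 mg dose (2×0.2 mg tablets). Plasma was spun at 3200 rpm for 10 min, stored at −20±5 °C, spiked with IS, extracted and quantified by positive-ESI MRM UPLC–MS/MS (HSS T3 column, 40 °C; LLOQ 1.01 pg/mL). Non-compartmental analysis.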

[2] = Processed sample stability; format: physicochemical; settings: 45 h at 2-8 °C, UPLC-MS/MS, mean of n=6
Method in brief: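 Processed-sample stability was tested at LQC and HQC in human plasma, six replicates per level: autosampler 48 h, wet extract 45 h, reinjection 24 h. Extracts were analysed by UPLC–MS/MS against a 9-point calibration of 1.01–200 pg/mL. Acceptance was accuracy within ±15% and precision ≤15% RSD.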

Compound: NC(=O)CC[C@@H]1NC(=O)[C@H](Cc2ccccc2)NC(=O)[C@H](Cc2ccc(O)cc2)NC(=O)CCSSC[C@@H](C(=O)N2CCC[C@H]2C(=O)N[C@H](CCCN=C(N)N)C(=O)NCC(N)=O)NC(=O)[C@H](CC(N)=O)NC1=O [desmopressin]
- AUC(0-inf) [1]: 0.157 ± 0.051 ng·h/mL
- AUC(0-t) [1]: 0.149 ± 0.046 ng·h/mL
- Cmax [1]: 0.035 ± 0.0081 ng/mL
- Tmax [1]: 1.4 ± 0.48 h
- half-life [1]: 3.48 ± 0.5 h
- level at 1.25 h [1]: 0.0361 ng/mL
- Accuracy/stability (%), Process (wet extract) ([2]; spiked 3.05 pg/mL (LQC)): 94.84%
- Accuracy/stability (%), Process (wet extract) ([2]; spiked 156.23 pg/mL (HQC)): 99.20%
